In one experiment the test system is MCF7. In words: Cytotoxicity against human MCF7 cells by SRB assay. The format is functional, cell-based. Put shortly:
(§1)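 Colorimetric growth assay following the Skehan method, run on three human lines: KB (oral epidermal carcinoma), MCF7 (breast adenocarcinoma) and NCI-H187 (small cell lung).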
In general terms: Sulforhodamine B stains cellular protein and so reports cell mass.

The next experiment has as its system Plasmodium falciparum. In words: Antiplasmodial activity against multi drug-resistant Plasmodium falciparum K1 infected in human type A+ erythrocytes assessed as inhibition of [G-3H]hypoxanthine incorporation after 42 hrs by scintillation counting. The format is functional, organism-based. Conditions: for IC50: K1, 42 h.
Another experiment has as its system KB. In words: Cytotoxicity against human KB cells by SRB assay. The format is functional, cell-based. An outline of the steps:
as §1

The next experiment relates to NCI-H187. In words: Cytotoxicity against human NCI-H187 cells by SRB assay. The format is functional, cell-based. An outline of the steps:
as §1

≈ marks a conversion by molar mass, not a printed value. Calls of active or inactive are those of the source. The rule behind the calls is not given here.

One may read the IC50 as the concentration that gives 50% inhibition. As to `CC(=O)OC[C@@]12[C@H](OC(C)=O)[C@H](OC(C)=O)[C@@H]3[C@@H](OC(=O)c4ccccc4)[C@@]14O[C@@]3(C)COC(=O)c1cccnc1CC[C@](C)(OC(C)=O)C(=O)O[C@@H]([C@H](OC(C)=O)[C@@H]2OC(C)=O)[C@]4(C)O` [MEKONGENSINE], the outcome with MCF7 and in the experiment with NCI-H187 was inactive. Moreover, the values for the IC50 in the experiment with Plasmodium falciparum and in the experiment on KB were 3.1 µM and 28.2 µg/mL (≈ 30.5 µM), respectively.
Take `CC(=O)OC[C@]12[C@H](OC(C)=O)[C@H](OC(C)=O)[C@@H]3[C@@H](OC(C)=O)[C@@]14O[C@@]3(C)COC(=O)c1cccnc1C(C)C(C)C(=O)O[C@@H]([C@H](OC(C)=O)[C@@H]2OC(=O)c1ccccc1)[C@]4(C)O` (some centres undefined): the result with Plasmodium falciparum was inactive.
Still for that read-out and setting: the value for `CC(=O)OC[C@@]12[C@H](OC(C)=O)[C@@H](OC(C)=O)[C@@H]3[C@@H](OC(C)=O)[C@@]14O[C@@]3(C)COC(=O)c1cccnc1[C@@H](C)[C@H](C)C(=O)O[C@@H]([C@H](OC(C)=O)[C@@H]2OC(=O)c1ccccc1)[C@]4(C)O` was “inactive”; that for `CC(=O)OC[C@]12[C@H](OC(C)=O)[C@H](OC(C)=O)[C@@H]3[C@@H](OC(C)=O)[C@@]14O[C@@]3(C)COC(=O)c1cccnc1C(C)C(C)C(=O)O[C@@H]([C@H](OC(C)=O)[C@@H]2OC(C)=O)[C@]4(C)O` (some centres undefined) was “inactive”.
On to `CC(=O)OC[C@@]12[C@H](OC(C)=O)[C@H](OC(C)=O)[C@@H]3[C@@H](OC(=O)c4ccccc4)[C@@]14O[C@@]3(C)COC(=O)c1cccnc1CC[C@](C)(OC(C)=O)C(=O)O[C@@H]([C@H](OC(C)=O)[C@@H]2OC(=O)c1ccccc1)[C@]4(C)O`, for which the IC50 with Plasmodium falciparum was 3.5 µM.
On the same count and under the same terms, the value for `CC(=O)OC[C@@]12[C@H](OC(C)=O)[C@H](OC(C)=O)[C@@H]3[C@@H](OC(=O)c4ccccc4)[C@@]14O[C@@]3(C)COC(=O)c1cccnc1CC[C@H](C)C(=O)O[C@@H]([C@H](OC(C)=O)[C@@H]2OC(=O)c1ccccc1)[C@]4(C)O` was 2.5 µM; that for `CC(=O)OC[C@@]12[C@H](OC(C)=O)[C@@H](OC(C)=O)[C@@H]3[C@@H](OC(=O)c4ccccc4)[C@@]14O[C@@]3(C)COC(=O)c1cccnc1CC[C@](C)(OC(C)=O)C(=O)O[C@@H]([C@H](OC(C)=O)[C@@H]2OC(C)=O)[C@]4(C)O` was 3.9 µM.
Take `CC(=O)OC[C@@]12[C@H](OC(C)=O)[C@H](OC(C)=O)[C@@H]3[C@@H](OC(=O)c4ccccc4)[C@@]14O[C@@]3(C)COC(=O)c1cccnc1CC[C@H](C)C(=O)O[C@@H]([C@H](OC(C)=O)[C@@H]2OC(C)=O)[C@]4(C)O`: the outcome in the experiment on MCF7 and in the experiment with NCI-H187 was inactive. The IC50 with Plasmodium falciparum was 3.1 µM; in the experiment with KB it was 46.7 µg/mL (≈ 53.8 µM).

For the origin of these results see ChEMBL document CHEMBL1811885, “Antiplasmodial sesquiterpene alkaloids from the roots of Maytenus mekongensis” (J Nat Prod, 2011).
